TDP2 absorb – TDP2 (human) inhibition, absorbance primary screen; O95551; inhibition, % at 12.8 µM; 0.34% of 370,000 active; recombinant TDP2, T5PNP hydrolysis, p-nitrophenol absorbance 415 nm;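 active = inhibition above the mean of all tested compounds plus 3 SD, set per campaign, cut at about 25% in these data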;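 note: 0% = DMSO with enzyme and 100% = buffer with substrate but no TDP2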
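test system = human TDP2 enzyme | input = TDP2 enzyme at 120 nM final | medium = 50 mM Tris-HCl pH 7.5 with Mg2+, KCl, DTT, BSA | also added = T5PNP substrate, 5 mM | times = 2 h at 37 °C | technique = epi absorbance | benchmarks = high control without enzyme, low control DMSO plus TDP2 | replication = each compound tested once, singlicate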
PRMT1 FP inh – inhibitors of human PRMT1; 1.3% of 370,000 active; recombinant PRMT1, activity-based probe fluorescence polarization; Q99873; inhibition, % at 2.79 µM;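 active = inhibition above about 21% made by adding two undisclosed values, limit read from the data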
LEDGF integ inh – blocks HIV-1 LEDGF/p75-dependent DNA integration. TR-FRET IN-LEDGF/p75 DNA integration, Eu/Cy5. AID 743269. inhibition, % at 3.7 µM. 0.64% of 370,000 active;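 active = inhibition above the screen-wide mean plus 3 SD, cut at about 13% in these data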;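 note: signal is the Cy5 over europium emission ratio at 671 and 618 nm; 0% = plate median of compound wells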
MBD2 DNA inh – inhibitors of human MBD2 binding to methylated oligonucleotide. Q9UBB5. TR-FRET. inhibition, % at 4.4 µM. 0.31% of 370,000 active; in the data active = inhibition above about 13%
UHRF1 MBD2 ctr – blocks human UHRF1 binding to methylated DNA; UHRF1 binding to methylated oligo, TR-FRET; inhibition, % at 4.4 µM; 0.75% of 370,000 active; in the data active = inhibition above about 21%;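 note: UHRF1 SRA domain binding a hemimethylated CpG hairpin DNA probe; 0% = median of test compound wells and 100% = reference inhibitor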
SIAE primary – blocks human sialic acid acetylesterase | Q9HAT2 | AID 1053197 | 0.69% of 370,000 active | SIAE FP-Rh probe binding, fluorescence polarization | inhibition, % at 9.66 µM;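 active = inhibition above a cutoff: mean of compounds within the control limits plus 3 SD of those, cut at about 17% in these data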;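 note: 0% = plate median of compound wells and 100% = probe without SIAE protein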
Target sequence (Q9HAT2 whole entry, looked up): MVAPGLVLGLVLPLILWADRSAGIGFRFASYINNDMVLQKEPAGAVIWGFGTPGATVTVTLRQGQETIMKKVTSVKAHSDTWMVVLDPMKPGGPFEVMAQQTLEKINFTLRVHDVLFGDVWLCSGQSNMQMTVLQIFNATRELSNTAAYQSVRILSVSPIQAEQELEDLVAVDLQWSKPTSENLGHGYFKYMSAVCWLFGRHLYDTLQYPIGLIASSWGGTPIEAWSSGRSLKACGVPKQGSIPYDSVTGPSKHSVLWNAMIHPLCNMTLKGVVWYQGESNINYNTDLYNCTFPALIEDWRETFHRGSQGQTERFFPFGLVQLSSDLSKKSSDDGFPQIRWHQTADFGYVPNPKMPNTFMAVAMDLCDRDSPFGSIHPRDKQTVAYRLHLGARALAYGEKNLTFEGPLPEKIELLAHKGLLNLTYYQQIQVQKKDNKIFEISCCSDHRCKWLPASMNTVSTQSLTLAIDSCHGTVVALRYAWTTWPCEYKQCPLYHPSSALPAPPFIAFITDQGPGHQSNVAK
Numbers without * were called inactive. Shown are actives, neighbours in structure and some others; about 3.3% of the full set was active somewhere.

SMILES	TDP2 absorb	PRMT1 FP inh	LEDGF integ inh	MBD2 DNA inh	UHRF1 MBD2 ctr	SIAE primary
CCOc1cc(Br)cc(/C=C2\SC(=Nc3ccccc3)NC2=O)c1O	13	24*	-2	1	-4	-1
CC(C)(C)c1ccc(S(=O)(=O)N2CCC(C(=O)N3CCN(C4CCCCC4)CC3)CC2)cc1	-8	-2	5	-6	-1	10
Cc1cccc(OCC(=O)N(Cc2nnc(-c3ccccc3Cl)o2)C2CC2)c1	-13	5	-8	-2	68*	7
CC1(C)C(=O)Nc2ccccc2N1C(=O)CSc1ncccn1	7	-3	4	-9	-4	5
COc1ccc(-c2ccc3[nH]c4c(c3c2)CCN2C[C@@H]([C@H](C)O)[C@@H](N(C)C(=O)Nc3cc(Cl)cc(Cl)c3)C[C@@H]42)cc1	-1	-2	4	-2	-3	-4
CCCc1nc2ccc(C)cn2c1Cc1ccccc1C(F)(F)F	5	3	0	10	24*	-1
O=[N+]([O-])c1cccc(NC(=S)N2CCCC2)c1	24	2	2	7	27*	3
C=CCn1c(SCc2cccc(C(F)(F)F)c2)nnc1-c1ccc(OC)cc1	2	-4	-3	4	-3	6
CC1CCN(Cc2nnnn2CCCC(=O)NC(c2ccccn2)C(F)(F)F)CC1 (stereo not given)	9	0	28*	-6	-2	-2
O=C(CSc1nnc(-c2ccco2)n1Cc1ccco1)c1ccc([N+](=O)[O-])cc1	-7	-1	7	0	3	3
CSCc1c(C(=O)OCC(=O)c2ccc[nH]2)oc2ccccc12	-3	8	19*	12	19	0
CC(=O)Nc1cc(-c2ccc(N3CCN(C)CC3)cc2)cn2c(-c3ccc(S(C)(=O)=O)cc3)cnc12	4	-1	1	2	25*	1
CC(C)C[C@H]1COc2cc(Br)ccc2S(=O)(=O)N1Cc1cn(CCC2OCCO2)nn1	-10	-1	4	-3	3	-2
CCOC(=O)C1CCN(C(=O)CCC(=O)NNc2nc3ccccc3c3nc(C)nn23)CC1	11	0	1	-5	3	13
Cc1cc(C)nc(SCNC(=O)c2ccc(F)cc2)n1	8	26*	3	-7	0	14
Cc1c(OCC(=O)N2C[C@H]3C[C@@H](C2)c2cccc(=O)n2C3)ccc2c3c(c(=O)oc12)CCCC3	-14	-6	4	-2	0	-1
COc1cc(/C=C2/S/C(=N/S(=O)(=O)c3ccccc3)NC2=O)c([N+](=O)[O-])cc1OC	1	33*	-3	-1	-3	-12
O=C(c1ccncc1)c1ccc(N2CCN(C3CC(=O)N(Cc4cccs4)C3=O)CC2)cc1 (stereo not given)	-12	3	-6	-7	-3	0
CCn1cc(CCC(=O)NCc2ccccc2OC)c2ccccc21	-4	-3	7	4	22*	4
COc1ccccc1NC(=O)CCc1nc2ccccc2s1	-3	-1	-1	-4	-2	4
O=C(CCn1nnc(-c2cccs2)n1)N1CCCC1	8	-1	3	2	-1	-5
O=C(CCS(=O)(=O)c1cccs1)Nc1ccc(C(=O)NCc2ccccc2)cc1	4	2	-1	3	-3	-3
O=C1C2CC=CCC2C(=O)N1c1ccc(NCCc2ccccc2)c([N+](=O)[O-])c1 (stereo not given)	7	-1	0	0	13	0
C[C@]12CCC(=O)C=C1CC[C@@H]1[C@@H]2CC[C@@]2(C)[C@H]1CC[C@]2(O)C(=O)CO	-2	-3	1	-5	-1	-5
CSc1cccc(NC(=S)N(CCCN2CCC(C)CC2)Cc2cccs2)c1	7	1	0	4	28*	5
SMILES	TDP2 absorb	PRMT1 FP inh	LEDGF integ inh	MBD2 DNA inh	UHRF1 MBD2 ctr	SIAE primary
CCOC(=O)c1[nH]c(C)c(C(=O)OCc2c(C)noc2C)c1C	-4	4	-2	5	22*	-3
CCN(CC)c1ccc(C(=C2C=CC(=[N+](CC)CC)C=C2)c2ccc(N(CC)CC)cc2)cc1	-7	4	-22	-2	-2	40*
Cc1ccc(C)c(NC(=O)C2CCCN2S(=O)(=O)c2cccc3cccnc23)c1 (stereo not given)	10	-5	1	-4	-1	-2
COc1ccc(OCCOC(=O)Nc2ccccc2)cc1	0	-3	0	-5	1	3
CC(C)(C)c1ccc(S(=O)(=O)N2CCC(C(=O)NCc3cccs3)CC2)cc1	10	1	1	-5	0	5
COC(=O)c1ccccc1NC(=O)C(=O)NCc1ccncc1	2	0	2	1	42*	2
CC(C)(C)OC(=O)/C=C/[C@H](CCCCl)Sc1ccc(C(C)(C)C)cc1	-2	-1	3	-2	1	2
COc1cccc(CN2CC(C(=O)N(C)Cc3nc4ccc(F)cc4[nH]3)CCC2=O)c1 (stereo not given)	1	-3	0	0	25*	1
COc1ccccc1-n1c(=S)[nH]c2c(sc(=S)n2-c2ccccc2)c1=O	-1	83*	7	-6	2	-3
O=C(c1sc2cccc(F)c2c1Cl)N1CCN(c2ncccn2)CC1	1	2	-2	11	26*	4
O=C1c2ccccc2-c2onc3c(N4CCN(CCO)CC4)cc(N4CCN(C(=O)c5ccco5)CC4)c1c23	2	15	-10	-7	-4	16
Cc1oc(-c2ccc(F)cc2)cc1-c1nn2c(-c3ccoc3C)nnc2s1	1	20	38*	14*	40*	2
Cc1ccc2c(c1)c1c3n2CCN(C(=O)CN2CCN(C)CC2)C3CCC1 (stereo not given)	0	0	0	2	-2	0
CC(=O)Nc1ccc(SC[C@H](C)CN2CC[C@H](C(C)(C)C)CCC2=O)cc1	5	24*	2	-2	6	4
Cc1ccc(S(=O)(=O)/N=C2/C=C(C3C(=O)CC(C)(C)CC3=O)C(=O)c3ccccc32)cc1	51*	16	40*	-13	4	5
O=C(Cn1cc(COc2ccc(Br)cc2[N+](=O)[O-])nn1)c1ccc(O)cc1	-4	3	-1	8	24*	-3
CCOC(=O)CC[C@@H]1CC[C@]2(CCCN(Cc3nccn3C)C2)O1	-1	1	0	0	-1	-6
O=[n+]1c2c(n([O-])c3cc(Br)ccc31)CCCC2	7	1	-3	1	-1	8

Compound activity: PubChem, The Scripps Research Institute Molecular Screening Center
